Measurements from ChEMBL document CHEMBL4665798, “Novel Human Urate Transporter 1 Inhibitors as Hypouricemic Drug Candidates with Favorable Druggability” (J Med Chem, 2020).

Columns and labels:
[1] = Sub-acute toxicity in male Kunming mouse assessed as increase in body weight at 50 mg/kg, po administered once every second day for 14 days; format: organism-based; details: in vivo, 336 h, time 14 day
[2] = Acute toxicity in Kunming mouse assessed as death at 500 mg/kg, ig measured for 1 week; format: organism-based; details: in vivo, po, 168 h, time 1 weeks
[3] = Cmax in Sprague-Dawley rat at 10 mg/kg, po by LC-MS analysis; format: ADME, organism-based; set-up: route oral, dose 10 mg/kg; details: in vivo
Outline: (§1)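 Male Sprague-Dawley rats, two groups, dosed iv or orally; compound in PEG 400/normal saline (70/30, V/V). Oral blood from sinus jugularis at 5 min to 24 h, plasma by centrifugation at 2200 g, stored -20 °C. Plasma with internal standard precipitated by methanol, quantified by LC-MS against spiked blank-plasma standard curves. Mean ± SD, n = 5.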

[4] = MRT (0 to infinity) in Sprague-Dawley rat at 10 mg/kg, po by LC-MS analysis; format: ADME, organism-based; details: in vivo; outline: as §1
[5] = AUC (0 to t) in Sprague-Dawley rat at 10 mg/kg, po by LC-MS analysis; format: ADME, organism-based; set-up: dose 10 mg/kg; details: in vivo; outline: as §1
[6] = AUC (0 to infinity) in Sprague-Dawley rat at 1 mg/kg, iv by LC-MS analysis; format: ADME, organism-based; set-up: time infinity, route intravenous, dose 1 mg/kg; details: in vivo
[7] = biological target: T1, Solute carrier family 2, facilitated glucose transporter member 9 (Homo sapiens, UniProt Q9NRM0); experiment: Inhibition of GLUT9 (unknown origin)
T1 sequence (Q9NRM0 whole entry): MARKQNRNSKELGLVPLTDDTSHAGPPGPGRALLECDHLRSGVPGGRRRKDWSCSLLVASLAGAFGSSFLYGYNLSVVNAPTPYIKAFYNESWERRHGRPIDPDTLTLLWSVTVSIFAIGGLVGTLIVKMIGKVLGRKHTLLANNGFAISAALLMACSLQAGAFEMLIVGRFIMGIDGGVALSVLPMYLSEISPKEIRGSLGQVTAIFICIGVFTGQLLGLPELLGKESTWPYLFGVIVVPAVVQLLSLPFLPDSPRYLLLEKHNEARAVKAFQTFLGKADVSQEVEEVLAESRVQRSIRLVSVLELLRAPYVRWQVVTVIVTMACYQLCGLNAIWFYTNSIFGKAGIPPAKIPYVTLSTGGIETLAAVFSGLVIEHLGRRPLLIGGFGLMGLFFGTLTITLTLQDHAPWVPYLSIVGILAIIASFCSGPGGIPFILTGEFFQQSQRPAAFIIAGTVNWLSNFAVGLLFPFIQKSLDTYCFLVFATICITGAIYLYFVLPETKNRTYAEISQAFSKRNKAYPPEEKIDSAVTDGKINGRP

[8] = Sub-acute toxicity in Kunming mouse assessed as appearance of ruffled fur at 50 mg/kg, po administered once every second day for 14 days; format: organism-based; details: in vivo, 336 h, time 14 day
[9] = Tmax in male Kunming mouse at 500 mg/kg, po by LC-MS/MS analysis; format: ADME, organism-based; details: in vivo
Outline: (§2)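 Male Kunming mice given oral compound in PEG 400/normal saline (70/30, V/V). Blood from submandibular or saphenous vein into K2EDTA tubes at 0.25 to 72 h. Plasma spun at 3200g near 4 °C, kept -70 °C, precipitated with acetonitrile plus dexamethasone internal standard. Quantified by LC-MS/MS against spiked blank-plasma standard curves.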

[10] = Cmax in male Kunming mouse at 500 mg/kg, po by LC-MS/MS analysis; format: ADME, organism-based; set-up: route oral, dose 500 mg/kg; details: in vivo; outline: as §2
[11] = Half-life in male Kunming mouse at 500 mg/kg, po by LC-MS/MS analysis; format: ADME, organism-based; details: in vivo; outline: as §2
[12] = MRT (0 to infinity) in male Kunming mouse at 500 mg/kg, po by LC-MS/MS analysis; format: ADME, organism-based; details: in vivo; outline: as §2
[13] = Cmax in male Kunming mouse at 50 mg/kg, po by LC-MS/MS analysis; format: ADME, organism-based; set-up: route oral, dose 50 mg/kg; details: in vivo
Outline: (§3)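 Male Kunming mice, ten in total, split into five groups; single oral dose in PEG 400/normal saline (70/30, v/v). Blood taken from submandibular or saphenous vein into K2EDTA tubes at 0.25, 0.5, 1, 2, 4, 8, 24, 48, 72 h. Plasma spun at about 4 °C and kept at -70 °C. Acetonitrile precipitation with dexamethasone internal standard, then LC-MS/MS against plasma standard curves.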

[14] = AUC (0 to infinity) in male Kunming mouse at 50 mg/kg, po by LC-MS/MS analysis; format: ADME, organism-based; set-up: route oral, time infinity, dose 50 mg/kg; details: in vivo; outline: as §3
[15] = MRT (0 to infinity) in male Kunming mouse at 50 mg/kg, po by LC-MS/MS analysis; format: ADME, organism-based; details: in vivo; outline: as §3
[16] = AUC (0 to t) in male Kunming mouse at 50 mg/kg, po by LC-MS/MS analysis; format: ADME, organism-based; set-up: dose 50 mg/kg; details: in vivo; outline: as §3
[17] = Tmax in male Kunming mouse at 2 mg/kg, po by LC-MS/MS analysis; format: ADME, organism-based; details: in vivo; outline: as §3
[18] = MRT (0 to infinity) in male Kunming mouse at 2 mg/kg, po by LC-MS/MS analysis; format: ADME, organism-based; details: in vivo; outline: as §3
[19] = AUC (0 to t) in male Kunming mouse at 2 mg/kg, po by LC-MS/MS analysis; format: ADME, organism-based; set-up: dose 2 mg/kg; details: in vivo; outline: as §3
[20] = Cmax in Sprague-Dawley rat at 20 mg/kg, po by LC-MS analysis; format: ADME, organism-based; set-up: route oral, dose 20 mg/kg; details: in vivo
[21] = AUC (0 to infinity) in Sprague-Dawley rat at 20 mg/kg, po by LC-MS analysis; format: ADME, organism-based; set-up: route oral, time infinity, dose 20 mg/kg; details: in vivo
[22] = AUC (0 to t) in Sprague-Dawley rat at 20 mg/kg, po by LC-MS analysis; format: ADME, organism-based; set-up: dose 20 mg/kg; details: in vivo
Rattus norvegicus = species: Rattus norvegicus; experiment: Potency index, ratio of lesinurad to test compound for hypouricemic activity in rat model of xanthine/potassium oxonate-induced acute hyperuricemia assessed as decrease in serum uric acid level; format: functional
[23] = biological target: T2, Solute carrier family 22 member 12 (Homo sapiens, UniProt Q96S37); experiment: Potency index, ratio of lesinurad IC50 to test compound IC50 for inhibition of human URAT1 expressed in HEK293T cells assessed as reduction in [14C]uric acid uptake preincubated for 15 mins followed by [14C]uric acid addition by liquid scintillation counting method; format: cell-based
T2 sequence (Q96S37 whole entry): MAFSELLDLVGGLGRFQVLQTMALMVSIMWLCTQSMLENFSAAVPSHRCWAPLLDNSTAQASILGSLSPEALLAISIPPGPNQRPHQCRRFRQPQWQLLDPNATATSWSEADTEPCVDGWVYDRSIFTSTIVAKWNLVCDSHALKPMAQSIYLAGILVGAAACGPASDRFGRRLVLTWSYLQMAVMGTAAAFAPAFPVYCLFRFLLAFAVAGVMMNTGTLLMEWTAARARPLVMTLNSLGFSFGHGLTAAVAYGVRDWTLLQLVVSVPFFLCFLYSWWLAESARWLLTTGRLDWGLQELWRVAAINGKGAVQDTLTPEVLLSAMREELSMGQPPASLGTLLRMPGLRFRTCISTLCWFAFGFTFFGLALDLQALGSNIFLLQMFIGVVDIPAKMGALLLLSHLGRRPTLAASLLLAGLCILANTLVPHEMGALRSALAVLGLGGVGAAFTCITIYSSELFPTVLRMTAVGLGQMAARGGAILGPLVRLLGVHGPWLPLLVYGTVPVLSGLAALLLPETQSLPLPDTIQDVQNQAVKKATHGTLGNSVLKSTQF

O=C(CSc1nnc(Br)n1-c1ccc(C2CC2)c2ccccc12)NS(=O)(=O)c1ccc(Br)cc1
Activity [1]: Non-Toxic
Activity [2]: Non-Toxic
Cmax [3]: 3400 ng/mL
MRT inf [4]: 5.6 h
AUC(0-t) [5]: 19400 ng·h/mL
AUC(0-inf) [6]: 3090 ng·h/mL
IC50 [7]: 31.7 µM
Activity [8]: Non-Toxic

CC(Sc1nc2ncccc2n1-c1ccc(C2CC2)c2ccccc12)C(=O)O (racemic)
Tmax [9]: 18.7 h
Cmax [10]: 149000 ng/mL
half-life [11]: 3.9 h
MRT inf [12]: 15.7 h
Cmax [13]: 37900 ng/mL
AUC(0-inf) [14]: 335000 ng·h/mL
MRT inf [15]: 6.16 h
AUC(0-t) [16]: 335000 ng·h/mL
Tmax [17]: 0.5 h
MRT inf [18]: 6.44 h
AUC(0-t) [19]: 13000 ng·h/mL
Activity [1]: Non-Toxic
Activity [2]: Non-Toxic
AUC(0-inf) [6]: 3910 ng·h/mL
Cmax [20]: 15500 ng/mL
AUC(0-inf) [21]: 88800 ng·h/mL
AUC(0-t) [22]: 53200 ng·h/mL
Ratio (Rattus norvegicus): 1.6
Ratio IC50 [23]: > 8
Activity [8]: Non-Toxic
